Data set [1] concerns the target T1, Prostaglandin G/H synthase 1 (Ovis aries, UniProt P05979).
T1 sequence (P05979 whole entry): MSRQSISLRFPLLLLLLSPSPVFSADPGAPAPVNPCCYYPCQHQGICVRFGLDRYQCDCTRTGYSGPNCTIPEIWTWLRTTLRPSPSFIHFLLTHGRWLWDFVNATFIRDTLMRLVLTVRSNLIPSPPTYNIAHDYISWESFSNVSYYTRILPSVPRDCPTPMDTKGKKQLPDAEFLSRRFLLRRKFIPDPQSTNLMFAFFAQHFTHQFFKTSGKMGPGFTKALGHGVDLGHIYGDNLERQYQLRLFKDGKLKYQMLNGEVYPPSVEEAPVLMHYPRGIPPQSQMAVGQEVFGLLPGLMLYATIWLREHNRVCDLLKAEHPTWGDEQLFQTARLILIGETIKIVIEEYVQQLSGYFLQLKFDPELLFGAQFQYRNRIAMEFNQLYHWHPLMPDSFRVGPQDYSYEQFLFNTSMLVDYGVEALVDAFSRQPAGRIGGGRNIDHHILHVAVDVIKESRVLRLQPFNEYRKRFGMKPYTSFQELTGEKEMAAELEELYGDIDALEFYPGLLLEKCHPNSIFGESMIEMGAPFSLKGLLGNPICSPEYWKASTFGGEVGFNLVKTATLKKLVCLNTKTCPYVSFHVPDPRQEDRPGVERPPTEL
As to the kind of experiment: Inhibition of ovine COX-1 using arachidonic acid as substrate preincubated for 10 mins followed by substrate addition and measured after 2 mins by EIA. The method in brief:
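COX-1 EIA run at 10⁻⁴–10⁻⁸ M in triplicate. Enzyme with heme in reaction buffer plus inhibitor, incubated 10 min at 37 °C. Boiled (3 min) enzyme served as background. Prostaglandin output quantified to give IC50.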

The test system of data set [2] is Mus musculus. As to the kind of experiment: Antiinflammatory activity in Swiss albino mouse model of carrageenan-induced paw edema assessed as reduction in paw thickness at 5 mg/kg, administered 30 mins prior to carrageenan challenge and measured upto 360 mins relative to control. Type of data set: functional. Details: scale not given: the % may be the effect or the level left. The settings on record: time 390 min, 6.5 h. A digest of the protocol: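 100 μL freshly prepared 1% carrageenan injected into the subplantar hind paw, with indomethacin (10 mg/kg) or test compound given 30 min before. Dose–response arm used 0.5, 2.5, 5, 10, 20 mg/kg. Six animals per group. Paw thickness (mm) read at 15, 30, 60, 120, 180, 240, 300, 360 min. Result expressed as % decrease versus control.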
(In general: The carrageenan paw model is a standard test of acute inflammation.)

Data set [3] is described as follows: Half life in Swiss albino mouse at 10 mg/kg, ip measured upto 24 hrs by LC-MS analysis. Type of data set: ADME, organism-based. The settings on record: in vivo. A digest of the protocol:
(§1)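 Swiss albino mice (25−35 g), either sex, 10 groups of three. 10 mg/kg suspended in 0.1% CMC, given i.p. Ketamine anaesthesia (50 mg/kg i.p.). Jugular vein blood taken at 30, 45, 60 min and 2, 3, 4, 6, 8, 11, 24 h into heparinised tubes, triplicate samples per time point.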

A short description of data set [4]: AUC (0 to t) in Swiss albino mouse at 10 mg/kg, ip measured upto 24 hrs by LC-MS analysis. Type of data set: ADME, organism-based. Further details: route intraperitoneal, dose 10 mg/kg, time <=24. The settings on record: in vivo. The method in brief:
as §1

The subject of data set [5] is Glycine max. As to the kind of experiment: Binding affinity to soybean 5-LOX assessed as change in entropy by isothermal titration calorimetry. A digest of the protocol: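 ITC at 25 °C in 0.1 M Tris buffer. Ligand at 100 μM in DMSO:Tris (1:9) titrated from a syringe stirred at 500 rpm into enzyme in the sample cell, 120 s spacing. 40 × 1 μL injections, except COX-1 at 20 × 2 μL. Buffer-only control titrations were subtracted.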
(In ITC the heat of successive injections is recorded.)

The target in data set [6] is T2, Albumin (Homo sapiens, UniProt P02768). The data set can be described thus: Binding affinity to HSA assessed as change in enthalpy by isothermal titration calorimetry.
T2 sequence (P02768 whole entry): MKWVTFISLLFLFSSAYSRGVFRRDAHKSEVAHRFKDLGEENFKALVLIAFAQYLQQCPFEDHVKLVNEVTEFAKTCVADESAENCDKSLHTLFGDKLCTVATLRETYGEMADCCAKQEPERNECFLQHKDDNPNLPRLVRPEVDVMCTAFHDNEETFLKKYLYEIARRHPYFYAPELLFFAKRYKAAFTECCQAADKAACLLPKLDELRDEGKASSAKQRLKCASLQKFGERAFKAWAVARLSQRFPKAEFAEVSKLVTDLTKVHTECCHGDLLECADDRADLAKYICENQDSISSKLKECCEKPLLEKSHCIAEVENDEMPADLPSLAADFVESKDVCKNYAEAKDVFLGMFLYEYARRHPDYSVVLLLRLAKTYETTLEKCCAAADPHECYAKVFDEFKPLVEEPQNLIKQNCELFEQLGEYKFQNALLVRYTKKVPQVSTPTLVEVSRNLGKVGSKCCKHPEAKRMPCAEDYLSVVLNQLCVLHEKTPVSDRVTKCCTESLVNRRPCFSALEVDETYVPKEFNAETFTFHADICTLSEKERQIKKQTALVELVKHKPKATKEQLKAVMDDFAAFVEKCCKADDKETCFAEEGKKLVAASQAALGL
The target in data set [7] is T2, Albumin. As to the kind of experiment: Binding affinity to HSA assessed as change in entropy by isothermal titration calorimetry. The method in brief: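 Isothermal titration calorimetry at 25 °C. Ligand at 100 μM in DMSO:0.1 M Tris buffer (1:9), loaded in the syringe and stirred at 500 rpm. HSA (0.05 g per mL Tris buffer) placed in the sample cell. Forty 1 μL injections at 120 s intervals. Heats corrected with control titrations: ligand into buffer, and buffer into protein. Binding parameters fitted with a single-site model (Q = nΘMtΔHVo).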

The test system of data set [8] is Mus musculus. As to the kind of experiment: Analgesic activity in Swiss albino mouse assessed as inhibition of acetic acid-induced writhing at 5 mg/kg, ip preincubated for 30 mins with substance P followed by compound addition for 30 mins prior to acetic acid challenge and measured after 30 mins. Type of data set: functional, organism-based. The settings on record: time 60.0 min.

In data set [9] the test system is Mus musculus. The data set can be described thus: Analgesic activity in Swiss albino mouse assessed as inhibition of acetic acid-induced writhing at 5 mg/kg, ip preincubated for 30 mins with L-arginine followed by compound addition for 30 mins prior to acetic acid challenge and measured after 30 mins. Type of data set: functional, organism-based. The settings on record: time 60.0 min. (Writhing tests count abdominal constrictions after an irritant is injected.)

Data set [10] concerns Mus musculus. The data set can be described thus: Sedative activity in Swiss albino mouse at 300 mg/kg, po after 2 hrs. It is filed as ADME, organism-based. The settings on record: in vivo. A digest of the protocol:
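Acute oral toxicity in Swiss albino mice fasted 4 h, three per group, vehicle control group alongside. Single 300 mg/kg oral dose, continuous observation for 4 h, then periodic checks over 14 days.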

Data set [11] deals with T3, Prostaglandin G/H synthase 1 (Ovis aries) (UniProt P05979).
T3 sequence (whole entry): T1 sequence (P05979 whole entry)

Data set [12] concerns the target T3, Prostaglandin G/H synthase 1 (Ovis aries). This is another data set of the same source.
The target in data set [13] is T4, Prostaglandin G/H synthase 2 (Homo sapiens) (UniProt P35354).
T4 sequence (whole entry): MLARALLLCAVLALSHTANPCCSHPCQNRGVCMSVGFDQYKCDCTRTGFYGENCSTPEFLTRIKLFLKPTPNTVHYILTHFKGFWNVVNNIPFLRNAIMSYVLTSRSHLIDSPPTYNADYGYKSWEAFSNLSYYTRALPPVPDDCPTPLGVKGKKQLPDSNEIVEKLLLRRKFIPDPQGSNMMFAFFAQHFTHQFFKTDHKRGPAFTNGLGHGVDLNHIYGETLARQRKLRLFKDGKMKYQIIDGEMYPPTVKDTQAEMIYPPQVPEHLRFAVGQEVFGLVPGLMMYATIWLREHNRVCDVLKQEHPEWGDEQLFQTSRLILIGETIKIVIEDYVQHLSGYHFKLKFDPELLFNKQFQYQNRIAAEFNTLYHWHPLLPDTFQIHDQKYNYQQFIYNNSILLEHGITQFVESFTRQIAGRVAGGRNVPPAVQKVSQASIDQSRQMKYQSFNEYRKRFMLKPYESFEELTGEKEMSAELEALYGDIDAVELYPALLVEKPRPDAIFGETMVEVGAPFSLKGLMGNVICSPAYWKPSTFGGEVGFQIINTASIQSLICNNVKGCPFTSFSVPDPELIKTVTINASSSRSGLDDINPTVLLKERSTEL

Data set [14] relates to Glycine max.
For data set [15], the target named is T4, Prostaglandin G/H synthase 2 (Homo sapiens). This is another data set of the same source.
The target in data set [16] is T3, Prostaglandin G/H synthase 1 (Ovis aries). This is another data set of the same source.
Data set [17] addresses T4, Prostaglandin G/H synthase 2 (Homo sapiens). This is another data set of the same source.
Data set [18] has as its system Glycine max. This is another data set of the same source.

Experimental findings from ChEMBL document CHEMBL5032505, “Design, Synthesis, and Activity Evaluation of Stereoconfigured Tartarate Derivatives as Potential Anti-inflammatory Agents In Vitro and In Vivo” (J Med Chem, 2021) are described below.

As a reminder, the IC50 is the concentration needed to halve the response being measured. For orientation: half-life means the time needed for the level to fall by half in the phase considered. One may read the AUC(0-t) as the area under the concentration-time curve up to a stated or last time point.

The source made the active and inactive calls.

The compound `O=C(O)Cn1nncc1CO[C@@H](C(=O)O)[C@@H](OCc1cnnn1CC(=O)O)C(=O)O` yielded an IC50 in data set [1] of 300 nM. For the same compound, the Activity in the data set with Mus musculus [2] was 33%; with Mus musculus [10], “Non-Toxic”. For the same compound, the half-life in data set [3] was 8.74 h. In data set [4], the area under the curve AUC(0-t) at 24 h was found to be 241 µg·h/mL. Moreover, the values for the TdeltaS (with Glycine max [5]; on Albumin [7]; in data set [15]) were -2.99 kcal/mol, -258 kcal/mol and -2.57 kcal/mol, respectively. Further, the deltaH was -264 kcal/mol at Albumin [6], -600 kcal/mol in data set [12], -10.5 kcal/mol in data set [13] and -9.99 kcal/mol with Glycine max [14]. The outcome in the data set with Mus musculus [8] was inactive. The result in the data set with Mus musculus [9] was Active. In data set [11], the Ka was 1.64 10^3/M. Further, the deltaG in data set [16] was -5.02 kcal/mol; in [17], -7.88 kcal/mol; in the data set with Glycine max [18], -7 kcal/mol.
